{"source": "ChEMBL document CHEMBL1135423", "about": "“Acyl-protected hydroxylamines as spin label generators for EPR brain imaging” (J Med Chem, 2002)", "format_in_all_cases": "ADME, organism-based", "key": {"Mus musculus [1]": {"system": "Mus musculus", "assay": "Biodistribution of compound (oxidized form) in brain tissue, animals were sacrificed 60 minutes after dosing, in DMSO sol.", "conditions": "in vivo, 1 h", "method_in_brief": "(§1)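 In female C3H HenMTV⁻ mice (6-8 weeks, 22-25 g; three per time point), compound was injected ip as 500 µL of 40 mM solution. Animals were killed 10 or 60 min later. Brain, heart, liver, kidney, spleen and blood were removed and each homogenized in ice-cold PBS. Nitroxide (oxidized form) was quantified by EPR signal intensity in the half of each homogenate not treated with ferricyanide.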"}, "Mus musculus [2]": {"system": "Mus musculus", "assay": "Biodistribution in mice as total concentration of both oxidized and reduced forms in spleen and animals were sacrificed 10 minutes after ip administration in DMSO solution", "conditions": "in vivo", "method_in_brief": "(§2)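 Female C3H HenMTV⁻ mice (6-8 weeks old, 22-25 g; three per time point) were given an ip injection of 500 µL of 40 mM compound. They were euthanized at 10 or 60 min. Brain, heart, liver, kidney, spleen and blood were excised and each homogenized in ice-cold PBS. One half of each homogenate received K₃[Fe(CN)₆] (final 1 mM) to oxidize hydroxylamine to nitroxide. Total nitroxide plus hydroxylamine was read from EPR signal intensity.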"}, "Mus musculus [3]": {"system": "Mus musculus", "assay": "Biodistribution of compound (oxidized form) in heart tissue, animals were sacrificed 60 minutes after dosing, in DMSO sol.", "conditions": "in vivo, 1 h", "method_in_brief": "as §1"}, "Mus musculus [4]": {"system": "Mus musculus", "assay": "Biodistribution in mice as total concentration of both oxidized and reduced forms in kidney and animals were sacrificed 10 minutes after dosing, in DMSO sol.", "conditions": "in vivo", "method_in_brief": "as §2"}, "Mus musculus [5]": {"system": "Mus musculus", "assay": "Biodistribution of compound (oxidized form) in spleen tissue, animals were sacrificed 10 minutes after dosing, in DMSO sol.", "conditions": "in vivo", "method_in_brief": "as §1"}, "Mus musculus [6]": {"system": "Mus musculus", "assay": "Biodistribution of compound (oxidized form) in heart tissue, animals were sacrificed 10 minutes after dosing, in DMSO sol.", "conditions": "in vivo", "method_in_brief": "as §1"}, "Mus musculus [7]": {"system": "Mus musculus", "assay": "Biodistribution in mice as total concentration of both oxidized and reduced forms in liver and animals were sacrificed 10 minutes after dosing, in DMSO sol.", "conditions": "in vivo", "method_in_brief": "as §2"}, "Mus musculus [8]": {"system": "Mus musculus", "assay": "Biodistribution in mice as total concentration of both oxidized and reduced forms in brain tissues, animals were sacrificed 60 minutes after dosing, in DMSO sol.", "conditions": "in vivo, 1 h", "method_in_brief": "as §2"}, "Mus musculus [9]": {"system": "Mus musculus", "assay": "Biodistribution of compound (oxidized form) in spleen tissues, animals were sacrificed 60 minutes after dosing, in DMSO sol.", "conditions": "in vivo, 1 h", "method_in_brief": "as §1"}, "Mus musculus [10]": {"system": "Mus musculus", "assay": "Biodistribution in mice as total concentration of both oxidized and reduced forms in liver tissues, animals were sacrificed 60 minutes after dosing, in DMSO sol.", "conditions": "in vivo, 1 h", "method_in_brief": "as §2"}, "Mus musculus [11]": {"system": "Mus musculus", "assay": "Biodistribution of compound (oxidized form) in liver tissue, animals were sacrificed 10 minutes after dosing, in DMSO sol.", "conditions": "in vivo", "method_in_brief": "as §1"}, "Mus musculus [12]": {"system": "Mus musculus", "assay": "Biodistribution in mice as total concentration of both oxidized and reduced forms in kidney tissues, animals were sacrificed 60 minutes after dosing, in DMSO sol.", "conditions": "in vivo, 1 h", "method_in_brief": "as §2"}, "Mus musculus [13]": {"system": "Mus musculus", "assay": "Biodistribution in mice as total concentration of both oxidized and reduced forms in spleen tissues, animals were sacrificed 60 minutes after dosing, in DMSO sol.", "conditions": "in vivo, 1 h", "method_in_brief": "as §2"}, "Mus musculus [14]": {"system": "Mus musculus", "assay": "Biodistribution of compound (oxidized form) in blood tissue, animals were sacrificed 10 minutes after dosing, in DMSO sol.", "conditions": "in vivo", "method_in_brief": "as §1"}, "Mus musculus [15]": {"system": "Mus musculus", "assay": "Biodistribution in mice as total concentration of both oxidized and reduced forms in heart tissues, animals were sacrificed 60 minutes after dosing, in DMSO sol.", "conditions": "in vivo, 1 h", "method_in_brief": "as §2"}, "Mus musculus [16]": {"system": "Mus musculus", "assay": "Biodistribution in mice as total concentration of both oxidized and reduced forms in blood and animals were sacrificed 10 minutes after ip administration in DMSO solution", "conditions": "in vivo", "method_in_brief": "as §2"}, "Mus musculus [17]": {"system": "Mus musculus", "assay": "Biodistribution of compound (oxidized form) in kidney tissue, animals were sacrificed 60 minutes after dosing, in DMSO sol.", "conditions": "in vivo, 1 h", "method_in_brief": "as §1"}, "Mus musculus [18]": {"system": "Mus musculus", "assay": "Biodistribution in mice as total concentration of both oxidized and reduced forms in blood tissues, animals were sacrificed 60 minutes after dosing, in DMSO sol.", "conditions": "in vivo, 1 h", "method_in_brief": "as §2"}, "Mus musculus [19]": {"system": "Mus musculus", "assay": "Biodistribution in mice as total concentration of both oxidized and reduced forms in heart tissues, animals were sacrificed 10 minutes after dosing, in DMSO sol.", "conditions": "in vivo", "method_in_brief": "as §2"}, "Mus musculus [20]": {"system": "Mus musculus", "assay": "Biodistribution of compound (oxidized form) in liver tissues, animals were sacrificed 60 minutes after dosing, in DMSO sol.", "conditions": "in vivo, 1 h", "method_in_brief": "as §1"}, "Mus musculus [21]": {"system": "Mus musculus", "assay": "Biodistribution of compound (total concentration of both oxidized and reduced forms) in brain tissues, animals were sacrificed 10 minutes after dosing, in DMSO", "conditions": "in vivo", "method_in_brief": "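Female C3H HenMTV⁻ mice (6-8 weeks old, 22-25 g; three per time point) got one i.p. injection of 500 µL of 40 mM compound. They were euthanized at 10 or 60 min. Organs and blood were excised and homogenized separately in ice-cold PBS. One half of each homogenate received K₃[Fe(CN)₆] (final 1 mM) to oxidize hydroxylamine. Total nitroxide plus hydroxylamine was quantified by EPR signal intensity.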"}, "Mus musculus [22]": {"system": "Mus musculus", "assay": "Biodistribution of compound (oxidized form) in brain tissue, animals were sacrificed 10 minutes after dosing, in DMSO sol.", "conditions": "in vivo", "method_in_brief": "as §1"}, "Mus musculus [23]": {"system": "Mus musculus", "assay": "Biodistribution of compound (oxidized form) in kidney tissue, animals were sacrificed 10 minutes after dosing, in DMSO sol.", "conditions": "in vivo", "method_in_brief": "as §1"}, "Mus musculus [24]": {"system": "Mus musculus", "assay": "Biodistribution of compound (oxidized form) in blood tissues, animals were sacrificed 60 minutes after dosing, in DMSO sol.", "conditions": "in vivo, 1 h", "method_in_brief": "as §1"}}, "data": [{"compound": "COC(=O)C1CC(C)(C)N(OC(C)=O)C(C)(C)C1", "values": [{"measurement": "Biodistribution", "setting": "Mus musculus [1]", "result": "5 nM (g of tissue)-1"}, {"measurement": "Biodistribution", "setting": "Mus musculus [2]", "result": "100 nM (g of tissue)-1"}, {"measurement": "Biodistribution", "setting": "Mus musculus [3]", "result": "0 nM (g of tissue)-1"}, {"measurement": "Biodistribution", "setting": "Mus musculus [4]", "result": "400 nM (g of tissue)-1"}, {"measurement": "Biodistribution", "setting": "Mus musculus [5]", "result": "0 nM (g of tissue)-1"}, {"measurement": "Biodistribution", "setting": "Mus musculus [6]", "result": "0 nM (g of tissue)-1"}, {"measurement": "Biodistribution", "setting": "Mus musculus [7]", "result": "50 nM (g of tissue)-1"}, {"measurement": "Biodistribution", "setting": "Mus musculus [8]", "result": "25 nM (g of tissue)-1"}, {"measurement": "Biodistribution", "setting": "Mus musculus [9]", "result": "0 nM (g of tissue)-1"}, {"measurement": "Biodistribution", "setting": "Mus musculus [10]", "result": "30 nM (g of tissue)-1"}, {"measurement": "Biodistribution", "setting": "Mus musculus [11]", "result": "0 nM (g of tissue)-1"}, {"measurement": "Biodistribution", "setting": "Mus musculus [12]", "result": "25 nM (g of tissue)-1"}, {"measurement": "Biodistribution", "setting": "Mus musculus [13]", "result": "25 nM (g of tissue)-1"}, {"measurement": "Biodistribution", "setting": "Mus musculus [14]", "result": "0 nM (g of tissue)-1"}, {"measurement": "Biodistribution", "setting": "Mus musculus [15]", "result": "25 nM (g of tissue)-1"}, {"measurement": "Biodistribution", "setting": "Mus musculus [16]", "result": "100 nM (g of tissue)-1"}, {"measurement": "Biodistribution", "setting": "Mus musculus [17]", "result": "0 nM (g of tissue)-1"}, {"measurement": "Biodistribution", "setting": "Mus musculus [18]", "result": "25 nM (g of tissue)-1"}, {"measurement": "Biodistribution", "setting": "Mus musculus [19]", "result": "10 nM (g of tissue)-1"}, {"measurement": "Biodistribution", "setting": "Mus musculus [20]", "result": "0 nM (g of tissue)-1"}, {"measurement": "Biodistribution", "setting": "Mus musculus [21]", "result": "0 nM (g of tissue)-1"}, {"measurement": "Biodistribution", "setting": "Mus musculus [22]", "result": "2 nM (g of tissue)-1"}, {"measurement": "Biodistribution", "setting": "Mus musculus [23]", "result": "0 nM (g of tissue)-1"}, {"measurement": "Biodistribution", "setting": "Mus musculus [24]", "result": "0 nM (g of tissue)-1"}]}]}
